≈ marks a conversion by molar mass, not a printed value.
How the values were obtained:
Assay type in all cases: functional
[1] = test system: Streptococcus pneumoniae; assay: Antimicrobial activity against Streptococcus pneumoniae isolate 24 by agar dilution method
[2] = test system: Streptococcus pneumoniae; assay: Antimicrobial activity against Streptococcus pneumoniae isolate 3282 by agar dilution method
[3] = test system: Streptococcus pneumoniae; assay: Antimicrobial activity against Streptococcus pneumoniae isolate 1384 by agar dilution method
Method in brief: (§1)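 Agar dilution MIC on Mueller-Hinton agar with 5% sheep blood, inocula 10^4 CFU/spot; amoxicillin-clavulanate combined 1:2; S. pneumoniae ATCC 49619 quality control each run.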

[4] = test system: Streptococcus pneumoniae; assay: Antimicrobial activity against Streptococcus pneumoniae isolate 3412 by agar dilution method; method in brief: as §1
[5] = test system: Streptococcus pneumoniae; assay: Antimicrobial activity against Streptococcus pneumoniae isolate 3455 by agar dilution method
[6] = test system: Streptococcus pneumoniae; assay: Antimicrobial activity against Streptococcus pneumoniae 7 by time-kill analysis
Method in brief: (§2)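 Time-kill in cation-adjusted Mueller-Hinton broth with 5% lysed horse blood; inocula 5 × 105 to 5 × 10^6 CFU/ml; drugs at MIC, 2× and 4× MIC; 35°C shaking water bath; viable counts at 0, 3, 6, 12, 24 h. Bactericidal = ≥3 log10 CFU/ml (99.9%) drop from original inoculum; 90%/99%/99.9% killing scored per strain.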

[7] = test system: Streptococcus pneumoniae; assay: Antimicrobial activity against Streptococcus pneumoniae isolate 37 by agar dilution method; method in brief: as §1
[8] = test system: Streptococcus pneumoniae; assay: Antimicrobial activity against Streptococcus pneumoniae isolate 1424 by agar dilution method; method in brief: as §1
[9] = test system: Streptococcus pneumoniae; assay: Antimicrobial activity against Streptococcus pneumoniae isolate 1055 by agar dilution method
[10] = test system: Streptococcus pneumoniae; assay: Antimicrobial activity against Streptococcus pneumoniae isolate 4747 by agar dilution method; method in brief: as §1
[11] = test system: Streptococcus pneumoniae; assay: Antimicrobial activity against Streptococcus pneumoniae isolate 1147 by agar dilution method; method in brief: as §1
[12] = test system: Streptococcus pneumoniae; assay: Antimicrobial activity against Streptococcus pneumoniae 2 by time-kill analysis; method in brief: as §2
[13] = test system: Streptococcus pneumoniae; assay: Antimicrobial activity against Streptococcus pneumoniae isolate 3263 by agar dilution method
[14] = test system: Streptococcus pneumoniae; assay: Antimicrobial activity against Streptococcus pneumoniae 9 by time-kill analysis
Method in brief: as §2, with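 “12 and” for “12,”, “if” for “=”, “reduction” for “drop”, “90% and 99%” for “90%/99%/99.9%”, “also scored.” for “scored per strain.”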

[15] = test system: Streptococcus pneumoniae; assay: Antimicrobial activity against Streptococcus pneumoniae isolate 3458 by agar dilution method
[16] = test system: Streptococcus pneumoniae; assay: Antimicrobial activity against Streptococcus pneumoniae isolate 1397 by agar dilution method; method in brief: as §1
[17] = test system: Streptococcus pneumoniae; assay: Antimicrobial activity against Streptococcus pneumoniae 19A by agar dilution method; method in brief: as §1
[18] = test system: Streptococcus pneumoniae; assay: Antimicrobial activity against Streptococcus pneumoniae 1 by time-kill analysis
Method in brief: as §2, with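 “12 and” for “12,”, “if” for “=”, “reduction” for “drop”, “90% and 99%” for “90%/99%/99.9%”, “also scored.” for “scored per strain.”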

[19] = test system: Streptococcus pneumoniae; assay: Antimicrobial activity against Streptococcus pneumoniae 6 by time-kill analysis; method in brief: as §2
[20] = test system: Streptococcus pneumoniae; assay: Antimicrobial activity against Streptococcus pneumoniae isolate 33 by agar dilution method; method in brief: as §1
[21] = test system: Streptococcus pneumoniae; assay: Antimicrobial activity against Streptococcus pneumoniae 8 by time-kill analysis; method in brief: as §2
[22] = test system: Streptococcus pneumoniae; assay: Antimicrobial activity against Streptococcus pneumoniae isolate 2880 by agar dilution method; method in brief: as §1
[23] = test system: Streptococcus pneumoniae; assay: Antimicrobial activity against Streptococcus pneumoniae 10 by time-kill analysis; method in brief: as §2
[24] = test system: Streptococcus pneumoniae; assay: Antimicrobial activity against Streptococcus pneumoniae isolate 3260 by agar dilution method
[25] = test system: Streptococcus pneumoniae; assay: Antimicrobial activity against Streptococcus pneumoniae isolate 2686 by agar dilution method; method in brief: as §1
[26] = test system: Streptococcus pneumoniae; assay: Antimicrobial activity against Streptococcus pneumoniae isolate 2688 by agar dilution method; method in brief: as §1
[27] = test system: Streptococcus pneumoniae; assay: Antimicrobial activity against Streptococcus pneumoniae isolate 3791 by agar dilution method; method in brief: as §1
[28] = test system: Streptococcus pneumoniae; assay: Antimicrobial activity against Streptococcus pneumoniae 3 by time-kill analysis; method in brief: as §2
[29] = test system: Streptococcus pneumoniae; assay: Antimicrobial activity against Streptococcus pneumoniae isolate 4755 by agar dilution method; method in brief: as §1
[30] = test system: Streptococcus pneumoniae; assay: Antimicrobial activity against Streptococcus pneumoniae isolate 3587 by agar dilution method
[31] = test system: Streptococcus pneumoniae; assay: Antimicrobial activity against Streptococcus pneumoniae isolate 3275 by agar dilution method; method in brief: as §1
[32] = test system: Streptococcus pneumoniae; assay: Antimicrobial activity against Streptococcus pneumoniae isolate 1564 by agar dilution method
[33] = test system: Streptococcus pneumoniae; assay: Antimicrobial activity against Streptococcus pneumoniae isolate 2874 by agar dilution method; method in brief: as §1
[34] = test system: Streptococcus pneumoniae; assay: Antimicrobial activity against penicillin-intermediate Streptococcus pneumoniae by agar dilution method
[35] = test system: Streptococcus pneumoniae; assay: Antimicrobial activity against Streptococcus pneumoniae isolate 2617 by agar dilution method; method in brief: as §1
[36] = test system: Streptococcus pneumoniae; assay: Antimicrobial activity against Streptococcus pneumoniae 12 by time-kill analysis; method in brief: as §2
[37] = test system: Streptococcus pneumoniae; assay: Antimicrobial activity against Streptococcus pneumoniae isolate 1394 by agar dilution method
[38] = test system: Streptococcus pneumoniae; assay: Antimicrobial activity against penicillin-susceptible Streptococcus pneumoniae by agar dilution method
[39] = test system: Streptococcus pneumoniae; assay: Antimicrobial activity against Streptococcus pneumoniae isolate 3346 by agar dilution method
[40] = test system: Streptococcus pneumoniae; assay: Antimicrobial activity against Streptococcus pneumoniae 4 by time-kill analysis; method in brief: as §2
[41] = test system: Streptococcus pneumoniae; assay: Antimicrobial activity against Streptococcus pneumoniae isolate 3681 by agar dilution method; method in brief: as §1
[42] = test system: Streptococcus pneumoniae; assay: Antimicrobial activity against Streptococcus pneumoniae isolate 1146 by agar dilution method; method in brief: as §1
[43] = test system: Streptococcus pneumoniae; assay: Antimicrobial activity against Streptococcus pneumoniae 5 by time-kill analysis
Method in brief: as §2, with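 “12 and” for “12,”, “if” for “=”, “reduction” for “drop”, “90% and 99%” for “90%/99%/99.9%”, “also scored.” for “scored per strain.”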

[44] = test system: Streptococcus pneumoniae; assay: Antimicrobial activity against penicillin-resistant Streptococcus pneumoniae by agar dilution method; method in brief: as §1
[45] = test system: Streptococcus pneumoniae; assay: Antimicrobial activity against Streptococcus pneumoniae isolate 3374 by agar dilution method; method in brief: as §1
[46] = test system: Streptococcus pneumoniae; assay: Antimicrobial activity against Streptococcus pneumoniae isolate 3481 by agar dilution method; method in brief: as §1
[47] = test system: Streptococcus pneumoniae; assay: Antimicrobial activity against Streptococcus pneumoniae 11 by time-kill analysis; method in brief: as §2

Structure (SMILES): COCC1=C(C(=O)O)N2C(=O)[C@@H](NC(=O)/C(=N\OC)c3csc(N)n3)[C@H]2SC1 [CEFPODOXIME]
- MIC [1]: 2 µg/mL (≈ 4.68 µM)
- MIC [2]: 2 µg/mL (≈ 4.68 µM)
- MIC [3]: 4 µg/mL (≈ 9.36 µM)
- MIC [4]: 4 µg/mL (≈ 9.36 µM)
- MIC [5]: 4 µg/mL (≈ 9.36 µM)
- MIC [6]: 4 µg/mL (≈ 9.36 µM)
- MIC [7]: 4 µg/mL (≈ 9.36 µM)
- MIC [8]: 4 µg/mL (≈ 9.36 µM)
- MIC [9]: 2 µg/mL (≈ 4.68 µM)
- MIC [10]: 2 µg/mL (≈ 4.68 µM)
- MIC [11]: 8 µg/mL (≈ 18.7 µM)
- MIC [12]: 0.016 µg/mL (≈ 0.0374 µM)
- MIC [13]: 4 µg/mL (≈ 9.36 µM)
- MIC [14]: 0.25 µg/mL (≈ 0.585 µM)
- MIC [15]: 4 µg/mL (≈ 9.36 µM)
- MIC [16]: 4 µg/mL (≈ 9.36 µM)
- MIC50 [17]: 8 µg/mL (≈ 18.7 µM)
- MIC90 [17]: 8 µg/mL (≈ 18.7 µM)
- MIC [18]: 0.03 µg/mL (≈ 0.0702 µM)
- MIC [19]: 0.5 µg/mL (≈ 1.17 µM)
- MIC [20]: 4 µg/mL (≈ 9.36 µM)
- MIC [21]: 4 µg/mL (≈ 9.36 µM)
- MIC [22]: 2 µg/mL (≈ 4.68 µM)
- MIC [23]: 0.25 µg/mL (≈ 0.585 µM)
- MIC [24]: 2 µg/mL (≈ 4.68 µM)
- MIC [25]: 8 µg/mL (≈ 18.7 µM)
- MIC [26]: 32 µg/mL (≈ 74.9 µM)
- MIC [27]: 4 µg/mL (≈ 9.36 µM)
- MIC [28]: 0.5 µg/mL (≈ 1.17 µM)
- MIC [29]: 4 µg/mL (≈ 9.36 µM)
- MIC [30]: 4 µg/mL (≈ 9.36 µM)
- MIC [31]: 1 µg/mL (≈ 2.34 µM)
- MIC [32]: 32 µg/mL (≈ 74.9 µM)
- MIC [33]: 4 µg/mL (≈ 9.36 µM)
- MIC50 [34]: 0.25 µg/mL (≈ 0.585 µM)
- MIC90 [34]: 2 µg/mL (≈ 4.68 µM)
- MIC [35]: 2 µg/mL (≈ 4.68 µM)
- MIC [36]: 2 µg/mL (≈ 4.68 µM)
- MIC [37]: 8 µg/mL (≈ 18.7 µM)
- MIC [38]: 0.03 µg/mL (≈ 0.0702 µM)
- MIC50 [38]: 0.03 µg/mL (≈ 0.0702 µM)
- MIC90 [38]: 0.06 µg/mL (≈ 0.14 µM)
- MIC [39]: 4 µg/mL (≈ 9.36 µM)
- MIC [40]: 8 µg/mL (≈ 18.7 µM)
- MIC [41]: 4 µg/mL (≈ 9.36 µM)
- MIC [42]: 8 µg/mL (≈ 18.7 µM)
- MIC [43]: 8 µg/mL (≈ 18.7 µM)
- MIC50 [44]: 4 µg/mL (≈ 9.36 µM)
- MIC90 [44]: 8 µg/mL (≈ 18.7 µM)
- MIC [45]: 4 µg/mL (≈ 9.36 µM)
- MIC [46]: 4 µg/mL (≈ 9.36 µM)
- MIC [47]: 4 µg/mL (≈ 9.36 µM)
